Active and inactive are the calls of the source. The rule behind the calls is not given here.
Columns and labels:
CCRF-CEM [1] = assay: Cell cycle arrest in human CCRF-CEM cells assessed as accumulation at sub-G1 phase at IC50 after 24 hrs by propidium iodide staining-based flow cytometric analysis (reference value: 9.6%); type: functional
[2] = Cytotoxicity against human HuH7 cells infected with Hepatitis C virus subtype 2a; type: cell-based, Huh-7
Hepatitis C virus [3] = assay: Antiviral activity against Hepatitis C virus subtype 2a infected in human HuH7 cells; type: functional, organism-based, Hepacivirus hominis; conditions: genotype 2a, Huh-7
[4] = Cytotoxicity against human HuH7 cells infected with Hepatitis C virus subtype 1b; type: cell-based, Huh-7
Hepatitis C virus [5] = assay: Antiviral activity against Hepatitis C virus subtype 1b infected in human HuH7 cells; type: functional, organism-based, Hepacivirus hominis; conditions: genotype 1b, Huh-7
Candida tropicalis = assay: Antifungal activity against Candida tropicalis after 48 hrs; type: functional, organism-based
Pichia kudriavzevii = assay: Antifungal activity against Candida crusei after 48 hrs; type: functional, organism-based
Candida parapsilosis = assay: Antifungal activity against Candida parapsilosis after 48 hrs; type: functional, organism-based
Candida albicans = assay: Antifungal activity against Candida albicans after 48 hrs; type: functional, organism-based
Pseudomonas aeruginosa [6] = assay: Antibacterial activity against multi-resistant Pseudomonas aeruginosa A/16575 after 24 hrs; type: functional, organism-based
Escherichia coli [7] = assay: Antibacterial activity against multi-resistant Escherichia coli C/16702 after 24 hrs; type: functional, organism-based
[8] = system: Staphylococcus haemolyticus; assay: Antibacterial activity against methicillin-resistant Staphylococcus haemolyticus A/16568 after 24 hrs; type: functional, organism-based
Staphylococcus aureus [9] = assay: Antibacterial activity against methicillin-resistant Staphylococcus aureus MRSA 4591 after 24 hrs; type: functional, organism-based
Pseudomonas aeruginosa [10] = assay: Antibacterial activity against Pseudomonas aeruginosa CCM 3955 after 24 hrs; type: functional, organism-based
Escherichia coli [11] = assay: Antibacterial activity against Escherichia coli CCM 3954 after 24 hrs; type: functional, organism-based
Staphylococcus aureus [12] = assay: Antibacterial activity against Staphylococcus aureus CCM 3953 after 24 hrs; type: functional, organism-based
Enterococcus faecalis = assay: Antibacterial activity against Enterococcus faecalis CCM 4224 after 24 hrs; type: functional, organism-based
[13] = Antiproliferative activity against human HeLaS3 cells after 72 hrs by XTT assay; type: functional, cell-based; conditions: HeLa S3, 72 h
In short: (§1)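 Antiproliferative test on HL-60 promyelocytic leukemia and HeLa S3 cervical carcinoma cells growing in liquid suspension.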

HL-60 = assay: Antiproliferative activity against human HL60 cells after 72 hrs by XTT assay; type: functional, cell-based; conditions: HL-60, 72 h; in short: as §1
HepG2 = assay: Antiproliferative activity against human HepG2 cells after 72 hrs by XTT assay; type: functional, cell-based; conditions: HepG2, 72 h
MRC5 = assay: Cytostatic activity against human MRC5 cells after 72 hrs by MTT assay; type: ADME, cell-based; conditions: MRC5, 72 h
In short: (§2)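 IC50 is the concentration that cuts cell growth by 50%, read by quantitative metabolic MTT staining after a 3-day treatment. The resistant sublines were made by raising the concentration of the cytotoxic drug step by step. CEM-DNR-bulk (daunorubicin-selected) stably overexpresses mrp-1. K562-TAX (paclitaxel-selected) expresses only mdr-1. HCT116p53−/− carries null p53 alleles. BJ and MRC-5 are nonmalignant fibroblasts.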

BJ = assay: Cytostatic activity against human BJ cells after 72 hrs by MTT assay; type: ADME, cell-based; in short: as §2
HCT-116 [14] = assay: Cytostatic activity against p53-deficient human HCT116 cells after 72 hrs by MTT assay; type: functional, cell-based; conditions: HCT-116, 72 h; in short: as §2
HCT-116 [15] = assay: Cytostatic activity against human HCT116 cells after 72 hrs by MTT assay; type: functional, cell-based; conditions: HCT-116, 72 h; in short: as §2
A549 = assay: Cytostatic activity against human A549 cells after 72 hrs by MTT assay; type: functional, cell-based; conditions: A549, 72 h; in short: as §2
K562 [16] = assay: Cytostatic activity against paclitaxel-resistant human K562 cells after 72 hrs by MTT assay; type: functional, cell-based; conditions: K562, 72 h; in short: as §2
K562 [17] = assay: Cytostatic activity against human K562 cells after 72 hrs by MTT assay; type: functional, cell-based; conditions: K562, 72 h; in short: as §2
[18] = Cytostatic activity against human CEM-DNR-bulk cells after 72 hrs by MTT assay; type: functional, cell-based; in short: as §2
CCRF-CEM [19] = assay: Cytostatic activity against human CCRF-CEM cells after 72 hrs by MTT assay; type: functional, cell-based; in short: as §2
CCRF-CEM [20] = assay: Mitotic arrest in human CCRF-CEM cells assessed as pH3Ser10-positive cells at IC50 after 24 hrs by propidium iodide staining-based flow cytometric analysis (reference value: 1.4%); type: functional
CCRF-CEM [21] = assay: Inhibition of RNA synthesis in human CCRF-CEM cells assessed as BrU-positive cells at IC50 after 24 hrs by propidium iodide staining-based flow cytometric analysis (reference value: 43.3%); type: functional; design: scale not given: the % may be the effect or the level left

| Compound | CC50 [2] [nM] | EC50 (Hepatitis C virus [3]) [nM] | CC50 [4] [nM] | EC50 (Hepatitis C virus [5]) [nM] | Activity (Candida tropicalis) | Activity (Pichia kudriavzevii) | Activity (Candida parapsilosis) | Activity (Candida albicans) | Activity (Pseudomonas aeruginosa [6]) | Activity (Escherichia coli [7]) | Activity [8] | Activity (Staphylococcus aureus [9]) | Activity (Pseudomonas aeruginosa [10]) | Activity (Escherichia coli [11]) | Activity (Staphylococcus aureus [12]) | Activity (Enterococcus faecalis) | IC50 [13] [nM] | IC50 (HL-60) [nM] | IC50 (HepG2) [nM] | IC50 (MRC5) [nM] | other results |
| --- | --- | --- | --- | --- | --- | --- | --- | --- | --- | --- | --- | --- | --- | --- | --- | --- | --- | --- | --- | --- | --- |
| COc1ncnc2c1c(-c1ccco1)cn2[C@@H]1O[C@H](CO)[C@@H](O)[C@H]1O | > 44000 | 30 | > 44000 | 20 | inactive | inactive | inactive | inactive | inactive | inactive | inactive | inactive | inactive | inactive | inactive | inactive | 1020 | 100 | 300 | 1700 | Activity (CCRF-CEM [1]): 6.8%; IC50 (BJ): 430 nM; IC50 (HCT-116 [14]): 40 nM; IC50 (HCT-116 [15]): 40 nM; IC50 (A549): 30 nM; IC50 (K562 [16]): 380 nM; IC50 (K562 [17]): 60 nM; IC50 [18]: 160 nM; IC50 (CCRF-CEM [19]): 20 nM; Activity (CCRF-CEM [20]): 1.4% |
| CSc1ncnc2c1c(-c1ccco1)cn2[C@@H]1O[C@H](CO)[C@@H](O)[C@H]1O | > 44000 | 50 | 38600 | 70 | inactive | inactive | inactive | inactive | inactive | inactive | inactive | inactive | inactive | inactive | inactive | inactive | 540 | 120 | 220 | 73900 | Activity (CCRF-CEM [21]): 5%; Activity (CCRF-CEM [1]): 7.9%; IC50 (BJ): 260 nM; IC50 (HCT-116 [14]): 10 nM; IC50 (HCT-116 [15]): 20 nM; IC50 (A549): 50 nM; IC50 (K562 [16]): 210 nM; IC50 (K562 [17]): 40 nM; IC50 [18]: 230 nM; IC50 (CCRF-CEM [19]): 50 nM; Activity (CCRF-CEM [20]): 0.7% |
| CNc1ncnc2c1c(-c1ccco1)cn2[C@@H]1O[C@H](CO)[C@@H](O)[C@H]1O | > 44000 | 140 | > 44000 | 60 | inactive | inactive | inactive | inactive | inactive | inactive | inactive | inactive | inactive | inactive | inactive | inactive | 5000 | 620 | 850 | 90800 | Activity (CCRF-CEM [21]): 1%; IC50 (BJ): 5040 nM; IC50 (HCT-116 [14]): 440 nM; IC50 (HCT-116 [15]): 230 nM; IC50 (A549): 2570 nM; IC50 (K562 [16]): 15100 nM; IC50 (K562 [17]): 220 nM; IC50 [18]: > 20000 nM; IC50 (CCRF-CEM [19]): 180 nM; Activity (CCRF-CEM [20]): 1.4% |
| C#Cc1cn([C@@H]2O[C@H](CO)[C@@H](O)[C@H]2O)c2nc(N)nc(OC)c12 | > 44000 | > 44000 | > 44000 | > 44000 | inactive | inactive | inactive | inactive | inactive | inactive | inactive | inactive | inactive | inactive | inactive | inactive | > 20000 | > 20000 | > 20000 | > 100000 | IC50 (BJ): > 100000 nM; IC50 (HCT-116 [14]): > 20000 nM; IC50 (HCT-116 [15]): > 20000 nM; IC50 (A549): > 100000 nM; IC50 (K562 [16]): > 20000 nM; IC50 (K562 [17]): > 20000 nM; IC50 [18]: > 20000 nM; IC50 (CCRF-CEM [19]): > 100000 nM |
